Source: ChEMBL document CHEMBL1133563, “Development of new hydroxamate matrix metalloproteinase inhibitors derived from functionalized 4-aminoprolines” (J Med Chem, 2000)

What was measured:
Stromelysin-1 = Stromelysin-1 (Homo sapiens, UniProt P08254); test: In vitro inhibitory activity against matrix metalloprotease -3 (stromelysin)
Matrilysin = target: T1, Matrilysin (Homo sapiens, UniProt P09237); test: In vitro inhibitory activity against matrix metalloprotease-7 (matrilysin, MMP-7)
T1 sequence (P09237 whole entry): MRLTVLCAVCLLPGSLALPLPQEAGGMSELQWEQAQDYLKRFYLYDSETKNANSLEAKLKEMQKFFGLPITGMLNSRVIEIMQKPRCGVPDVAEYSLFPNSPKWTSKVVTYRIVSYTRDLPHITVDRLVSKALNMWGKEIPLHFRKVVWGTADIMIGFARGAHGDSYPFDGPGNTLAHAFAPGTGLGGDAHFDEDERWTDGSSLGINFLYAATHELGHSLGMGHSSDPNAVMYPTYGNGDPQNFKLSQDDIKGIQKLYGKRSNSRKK
How it was run: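 Human recombinant truncated enzymes, final MMP-1 8 nM, MMP-3 16 nM, MMP-7 2 nM. Quenched-fluorescence assay with Mca-Pro-Leu-Gly-Leu-Dpa-Ala-Arg-NH₂ (4 µM) in 50 mM Tris pH 7.5, 0.2 M NaCl, 5 mM CaCl₂, 0.02% Brij-35 at 25 °C. Fluorescence (ex 328/em 393 nm) read kinetically for 30 min.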

Interstitial collagenase = target: T2, Interstitial collagenase (Homo sapiens, UniProt P03956); test: In vitro inhibitory activity against matrix metalloprotease -1 (collagenase-1)
T2 sequence (P03956 whole entry): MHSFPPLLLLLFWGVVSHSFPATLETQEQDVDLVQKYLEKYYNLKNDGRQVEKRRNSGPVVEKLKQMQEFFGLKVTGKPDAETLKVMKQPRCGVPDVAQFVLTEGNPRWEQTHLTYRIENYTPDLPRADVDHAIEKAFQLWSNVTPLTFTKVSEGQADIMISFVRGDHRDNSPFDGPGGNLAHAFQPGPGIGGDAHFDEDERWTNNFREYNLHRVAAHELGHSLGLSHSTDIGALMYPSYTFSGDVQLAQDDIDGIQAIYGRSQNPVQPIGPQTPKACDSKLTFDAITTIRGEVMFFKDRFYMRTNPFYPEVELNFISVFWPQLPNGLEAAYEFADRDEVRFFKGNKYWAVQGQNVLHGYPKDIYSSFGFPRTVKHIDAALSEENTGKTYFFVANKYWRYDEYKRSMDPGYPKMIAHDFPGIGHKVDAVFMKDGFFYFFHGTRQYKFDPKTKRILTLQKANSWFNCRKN

Collagenase 3 = Collagenase 3 (Homo sapiens, UniProt P45452); test: In vitro inhibitory activity against human recombinant matrix metalloprotease-13 (collagenase-3)
[1] = target: 72 kDa type IV collagenase (Homo sapiens, UniProt P08253); test: In vitro inhibitory activity against matrix metalloprotease -2 (gelatinase-A)
Chain of 72 kDa type IV collagenase (P08253 whole entry): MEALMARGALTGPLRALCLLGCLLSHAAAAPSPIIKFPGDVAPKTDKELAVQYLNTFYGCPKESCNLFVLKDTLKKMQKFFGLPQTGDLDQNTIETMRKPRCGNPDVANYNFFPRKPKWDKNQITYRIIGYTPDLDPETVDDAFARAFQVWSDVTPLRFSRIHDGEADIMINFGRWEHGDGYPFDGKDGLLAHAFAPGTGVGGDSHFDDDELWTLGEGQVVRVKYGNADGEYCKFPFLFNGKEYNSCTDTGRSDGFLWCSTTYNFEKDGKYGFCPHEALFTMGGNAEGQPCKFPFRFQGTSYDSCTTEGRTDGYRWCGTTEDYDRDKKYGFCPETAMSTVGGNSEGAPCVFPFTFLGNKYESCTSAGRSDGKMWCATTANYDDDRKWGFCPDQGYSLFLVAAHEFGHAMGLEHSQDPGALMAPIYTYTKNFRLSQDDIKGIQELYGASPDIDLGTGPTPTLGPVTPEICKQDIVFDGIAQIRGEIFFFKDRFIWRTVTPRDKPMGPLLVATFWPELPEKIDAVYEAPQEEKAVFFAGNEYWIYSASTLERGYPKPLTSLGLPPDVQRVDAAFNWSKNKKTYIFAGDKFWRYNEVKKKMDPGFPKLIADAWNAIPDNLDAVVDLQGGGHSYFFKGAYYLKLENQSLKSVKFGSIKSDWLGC

Chain of Stromelysin-1 (P08254 whole entry): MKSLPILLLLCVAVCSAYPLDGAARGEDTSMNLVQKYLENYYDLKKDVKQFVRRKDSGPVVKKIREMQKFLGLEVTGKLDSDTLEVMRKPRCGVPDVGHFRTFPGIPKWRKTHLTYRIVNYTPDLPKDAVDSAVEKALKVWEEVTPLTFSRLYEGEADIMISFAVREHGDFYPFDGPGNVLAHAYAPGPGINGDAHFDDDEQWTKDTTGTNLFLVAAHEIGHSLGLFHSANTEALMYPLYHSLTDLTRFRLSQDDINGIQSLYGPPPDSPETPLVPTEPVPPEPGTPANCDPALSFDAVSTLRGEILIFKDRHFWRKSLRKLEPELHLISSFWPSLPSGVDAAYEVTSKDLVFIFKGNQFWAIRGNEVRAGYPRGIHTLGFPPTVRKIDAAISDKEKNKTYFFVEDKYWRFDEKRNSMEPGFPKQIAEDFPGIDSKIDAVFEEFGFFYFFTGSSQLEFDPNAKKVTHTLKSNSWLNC

| SMILES | IC50 (Stromelysin-1) | IC50 (Matrilysin) | IC50 (Interstitial collagenase) | IC50 (Collagenase 3) | IC50 [1] |
| --- | --- | --- | --- | --- | --- |
| O=C(NO)[C@H]1C[C@H](N2CCCC2)CN1S(=O)(=O)c1ccc(Oc2ccc(F)cc2)cc1 | 4 nM | 850 nM | 20 nM | < 0.4 nM |  |
| COc1ccc(S(=O)(=O)N2C[C@@H](NCCc3ccccc3)C[C@@H]2C(=O)NO)cc1 | 57 nM | 1400 nM | 560 nM |  |  |
| COc1ccc(S(=O)(=O)N2C[C@@H](N3CCCCC3)C[C@@H]2C(=O)NO)cc1 | 48 nM | 7400 nM |  | 1 nM | 6 nM |
| CCCCOc1ccc(S(=O)(=O)N2C[C@@H](N3CCCS3(=O)=O)C[C@@H]2C(=O)NO)cc1 | 13 nM | 680 nM | 230 nM | < 0.4 nM |  |
| COc1ccc(S(=O)(=O)N2C[C@@H](NS(C)(=O)=O)C[C@@H]2C(=O)NO)cc1 | 42 nM | 2700 nM | 260 nM | 2 nM | 2 nM |
| COc1ccc(S(=O)(=O)N2C[C@@H](N3CCOCC3)C[C@@H]2C(=O)NO)cc1 | 14 nM |  | 220 nM |  | 6 nM |
| CCCCCc1ccc(S(=O)(=O)N2C[C@@H](N3CCOCC3)C[C@@H]2C(=O)NO)cc1 | 12 nM | 7400 nM |  | 0.7 nM |  |
| COc1ccc(S(=O)(=O)N2C[C@@H](NC(=O)c3ccc(-c4ccccc4)cc3)C[C@@H]2C(=O)NO)cc1 | 400 nM |  | > 1000 nM |  |  |
| CCCCOc1ccc(S(=O)(=O)N2C[C@@H](N3C(=O)CN(CCC)C3=O)C[C@@H]2C(=O)NO)cc1 | 10 nM | 1200 nM | 570 nM | 0.3 nM | 0.4 nM |
| CCCOc1ccc(S(=O)(=O)N2C[C@@H](N3CCCC3)C[C@@H]2C(=O)NO)cc1 | 8 nM | 8700 nM | 310 nM | 1 nM | < 1 nM |
| CCCN1CC(=O)N([C@H]2C[C@H](C(=O)NO)N(S(=O)(=O)c3ccc(OCCOC)cc3)C2)C1=O | 30 nM | 11000 nM | 2500 nM | 2 nM | 2 nM |
| CCCOc1ccc(S(=O)(=O)N2C[C@@H](NC(=O)[C@H](C)O)C[C@@H]2C(=O)NO)cc1 | 8 nM | 3500 nM | 140 nM | 1 nM |  |
| CCCN([C@H]1C[C@H](C(=O)NO)N(S(=O)(=O)c2ccc(OC)cc2)C1)S(C)(=O)=O | 10 nM | 920 nM | 33 nM | 0.8 nM | 0.8 nM |
| CCCCOc1ccc(S(=O)(=O)N2C[C@@H](NC(=O)[C@@H](O)CC(C)C)C[C@@H]2C(=O)NO)cc1 | 10 nM | 2400 nM | 440 nM | 0.9 nM |  |
| CCCN(C(=O)[C@H](C)O)[C@H]1C[C@H](C(=O)NO)N(S(=O)(=O)c2ccc(OC)cc2)C1 | 2 nM | 8500 nM | 87 nM | 1 nM | 0.7 nM |
| COc1ccc(S(=O)(=O)N2C[C@@H](N)C[C@@H]2C(=O)NO)cc1 | 23 nM | 4300 nM | 250 nM | 5 nM | 6 nM |
| CC(C)COc1ccc(S(=O)(=O)N2C[C@@H](N3C(=O)CN(C)C3=O)C[C@@H]2C(=O)NO)cc1 | 3 nM | 2300 nM | 300 nM | 2.8 nM |  |
| CS(=O)(=O)N[C@H]1C[C@H](C(=O)NO)N(S(=O)(=O)c2ccc(Oc3ccncc3)cc2)C1 | 22 nM | > 10000 nM | 450 nM | 0.8 nM |  |
| CCCOc1ccc(S(=O)(=O)N2C[C@@H](NC(=O)COC)C[C@@H]2C(=O)NO)cc1 | 30 nM | > 10000 nM | 500 nM | 3 nM |  |
| CCCOc1ccc(S(=O)(=O)N2C[C@@H](N3CCCS3(=O)=O)C[C@@H]2C(=O)NO)cc1 | 8 nM | 840 nM | 100 nM | < 0.4 nM |  |
| COc1ccc(S(=O)(=O)N2C[C@@H](NC(=O)[C@H](C)OCc3ccccc3)C[C@@H]2C(=O)NO)cc1 | 7 nM |  | 140 nM |  | 0.3 nM |
| CCCCOc1ccc(S(=O)(=O)N2C[C@@H](NC(=O)COC)C[C@@H]2C(=O)NO)cc1 | 14 nM | 4900 nM | 1200 nM | 0.7 nM |  |
